Experimental findings from ChEMBL document CHEMBL1137611, “Toward potent ghrelin receptor ligands based on trisubstituted 1,2,4-triazole structure. 2. Synthesis and pharmacological in vitro and in vivo evaluations” (J Med Chem, 2007) are described below.

The species entered for experiment [1] is Rattus norvegicus. In words: Effect on cumulative food intake per 100 g body weight of Sprague-Dawley rat at 160 ug after 6 hrs. The class given is functional. In a few lines:
(§1)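 Young-adult male rats (125–150 g), singly housed, acclimated 1 week and trained daily for a further week. Test compound given sc at 160 μg/kg mid-morning, then returned to cages with a known amount of chow. Cumulative intake recorded at 2 or 6 h as g food/100 g body weight.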

The species named for experiment [2] is Rattus norvegicus. In words: Inhibition of hexarelin-stimulated cumulative food intake per 100 g body weight of Sprague-Dawley rat at 160 ug after 6 hrs. The class given is functional. In a few lines:
(§2)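 Young-adult male rats (125–150 g), singly housed, acclimated and trained. Compound given sc at time −10 min (0, 20, 80, 160 or 320 μg/kg), then hexarelin 80 μg/kg sc at time 0. Rats returned to home cages with a known amount of chow. Cumulative intake recorded as g food/100 g body weight at 2 h and 6 h.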

The species named for experiment [3] is Rattus norvegicus. In words: Effect on cumulative food intake per 100 g body weight of Sprague-Dawley rat at 160 ug after 2 hrs. Type of experiment: functional. In a few lines: as §1
The species named for experiment [4] is Rattus norvegicus. The experiment in a line: Inhibition of hexarelin-stimulated cumulative food intake per 100 g body weight of Sprague-Dawley rat at 160 ug after 2 hrs. Type of experiment: functional. In a few lines:
as §2

The subject of experiment [5] is Rattus norvegicus. The experiment in a line: Inhibition of growth hormone secretion in infant Sprague-Dawley rat at 160 ug/kg, sc. Type of experiment: functional. In a few lines: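 Male 10-day-old pups (~25 g), separated from dams 1 h before testing, groups of eight. Dosed sc with vehicle (DMSO, final 1:300), compound 160 μg/kg, or compound 10 min before hexarelin 80 μg/kg sc. Decapitated 15 min later; plasma GH measured by rat GH enzyme immunoassay and expressed as ng/mL against the NIDDK-rGH-RP-2 standard.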

For experiment [6], the target named is T1, Growth hormone secretagogue receptor type 1 (Homo sapiens, UniProt Q92847). The experiment in a line: Activity at human GHS1a receptor expressed in CHO cells assessed as accumulation of intracellular calcium level at 10 uM relative to ghrelin. The class given is functional, cell-based. In a few lines:
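CHO cells transiently electroporated with hGHS-R1a, loaded 24 h later with 1 μM Fluo-4AM (1 h, 37 °C, dark), then de-esterified 30 min at room temperature. Fluorescence (ex 485/em 525 nm) recorded over 60 s, compound at 10 μM added at 15 s. Triplicates, at least two independent experiments. Response expressed as percent of maximum with 0.1 μM ghrelin.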

Experiment [7] relates to Rattus norvegicus. The experiment in a line: Inhibition of hexarelin-stimulated cumulative food intake per 100 g body weight of Sprague-Dawley rat at 20 ug/kg. Type of experiment: functional. In a few lines:
as §2

The subject of experiment [8] is Rattus norvegicus. The experiment in a line: Inhibition of hexarelin-stimulated cumulative food intake per 100 g body weight of Sprague-Dawley rat at 320 ug/kg. Type of experiment: functional. In a few lines: as §2
The test system of experiment [9] is Rattus norvegicus. The experiment in a line: Inhibition of hexarelin-stimulated cumulative food intake per 100 g body weight of Sprague-Dawley rat at 80 ug/kg. The class given is functional. In a few lines:
as §2

In experiment [10] the target is T1, Growth hormone secretagogue receptor type 1. The experiment in a line: Antagonist activity at human GHS1a receptor expressed in CHO cells assessed as accumulation of intracellular calcium level. The class given is functional, cell-based. A general note: A change in cytosolic calcium serves as a functional read-out for many receptors and channels.

T1 sequence (Q92847 whole entry): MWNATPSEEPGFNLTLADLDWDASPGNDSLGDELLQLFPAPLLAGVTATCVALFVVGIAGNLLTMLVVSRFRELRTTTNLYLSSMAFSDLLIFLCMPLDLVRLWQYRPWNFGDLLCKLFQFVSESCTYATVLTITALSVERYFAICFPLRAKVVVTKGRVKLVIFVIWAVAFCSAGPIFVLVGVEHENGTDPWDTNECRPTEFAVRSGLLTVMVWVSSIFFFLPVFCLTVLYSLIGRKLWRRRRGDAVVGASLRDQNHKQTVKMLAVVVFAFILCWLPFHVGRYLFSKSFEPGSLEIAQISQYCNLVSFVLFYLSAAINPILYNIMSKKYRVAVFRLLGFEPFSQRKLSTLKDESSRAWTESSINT

Regarding `COc1ccc(Cn2c(CCc3ccccc3)nnc2[C@@H](Cc2c[nH]c3ccccc23)NC(=O)[C@H]2CCCCN2)cc1`, the Activity in the experiment filed under Rattus norvegicus [1] was found to be 0.01 g; in the experiment filed under Rattus norvegicus [2] it was 1.07 g; in the experiment listed under Rattus norvegicus [3] it was 0.01 g; in the experiment listed under Rattus norvegicus [4] it was 0.85 g; with Rattus norvegicus [5] it was 6.09 ng/mL; in experiment [6], 7%.

For `COc1ccc(Cn2c(CCc3c[nH]c4ccccc34)nnc2[C@@H](Cc2c[nH]c3ccccc23)NC(=O)[C@H]2CCCN2)cc1`, the Activity in the experiment listed under Rattus norvegicus [1] came to 0.03 g; in the experiment listed under Rattus norvegicus [2] it was 0.36 g; in the experiment listed under Rattus norvegicus [3] it was 0.01 g; in the experiment listed under Rattus norvegicus [4] it was 0.05 g; in the experiment with Rattus norvegicus [7], 0.17 g; in the experiment with Rattus norvegicus [8], 0.58 g. For the same molecule, the Activity in the experiment on Rattus norvegicus [9] worked out at 0.15 g; in experiment [6], 7%. In experiment [10], the antagonist dissociation constant (Kb) (commonly the equilibrium dissociation constant of an antagonist, usually derived from a functional assay) was 7 nM.

Consider `COc1ccc(Cn2c(CCc3ccccc3)nnc2[C@@H](Cc2c[nH]c3ccccc23)NC(=O)CN)cc1`, for which the Activity in the experiment filed under Rattus norvegicus [1] is reported as 0.04 g; in the experiment filed under Rattus norvegicus [2] it was 0.28 g; in the experiment listed under Rattus norvegicus [3], 0.01 g; in the experiment listed under Rattus norvegicus [4], 0.01 g; in the experiment with Rattus norvegicus [7], 0.63 g; in the experiment on Rattus norvegicus [8] it was 0.36 g. For the same molecule, the Activity came to 0.56 g with Rattus norvegicus [9], 9.85 ng/mL in the experiment with Rattus norvegicus [5] and 0% in [6].
